In ChEMBL document CHEMBL1124865, “Synthesis and biological evaluation of a series of parenteral 3'-quaternary ammonium cephalosporins” (J Med Chem, 1990):
Converted amounts (≈) assume the structure as drawn.

Legend:
Klebsiella pneumoniae [1] = experiment: microbe, parasite or virus in culture; format: functional; conditions: Klebsiella pneumoniae; read-out: MIC
Enterococcus faecium = experiment: Antibacterial activity against Enterococcus faecium; format: functional; conditions: Enterococcus faecium; read-out: MIC
Cavia porcellus [2] = species on record: Cavia porcellus; experiment: In vitro relative anticholinergic activity in isolated guinea pig trachea; format: functional; conditions: read-out: pA2 (converted)
Outline: (§1)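 Guinea pig trachea in Krebs' solution at 37.5 °C, 95% O2/5% CO2, pH 7.4, 2 g resting tension. Cumulative carbachol log dose-response curve (3-fold steps) run before and 30 min after adding antagonist at 1 mM. […] Tukey test on log2 dose ratios.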

Streptococcus pyogenes = experiment: Antibacterial activity against Streptococcus pyogenes; format: functional; conditions: Streptococcus pyogenes; read-out: MIC
Escherichia coli [3] = experiment: Antibacterial activity against Escherichia coli EC14; format: functional; conditions: Escherichia coli; read-out: MIC
Cavia porcellus [4] = species on record: Cavia porcellus; experiment: In vitro relative anticholinergic potential in isolated guinea pig trachea; format: functional
Outline: as §1

Pseudomonas aeruginosa [5] = experiment: Antibacterial activity against Pseudomonas aeruginosa X528; format: functional; conditions: Pseudomonas aeruginosa; read-out: MIC
Streptococcus pneumoniae = experiment: Antibacterial activity against Streptococcus pneumoniae; format: functional; conditions: Streptococcus pneumoniae; read-out: MIC
Pseudomonas aeruginosa [6] = experiment: Antibacterial activity against Pseudomonas aeruginosa PS18; format: functional; conditions: Pseudomonas aeruginosa; read-out: MIC
Staphylococcus aureus [7] = experiment: Antibacterial activity against penicillin G resistance Staphylococcus aureus; format: functional; conditions: Staphylococcus aureus; read-out: MIC
Staphylococcus aureus [8] = experiment: Antibacterial activity against penicillin G susceptible Staphylococcus aureus; format: functional; conditions: Staphylococcus aureus; read-out: MIC
Enterobacter cloacae [9] = experiment: Antibacterial activity against Enterobacter cloacae 265A; format: functional; conditions: Enterobacter cloacae; read-out: MIC
Serratia marcescens = experiment: Antibacterial activity against Serratia marcescens SE3; format: functional; conditions: Serratia marcescens; read-out: MIC
Escherichia coli [10] = experiment: Antibacterial activity against Escherichia coli TEM; format: functional; conditions: Escherichia coli; read-out: MIC
[11] = In vitro dose required for anticholinergic activity in isolated guinea pig trachea; format: functional
Klebsiella pneumoniae [12] = experiment: Antibacterial activity against Klebsiella pneumoniae X26; format: functional; conditions: Klebsiella pneumoniae; read-out: MIC
Enterobacter cloacae [13] = experiment: Antibacterial activity against Enterobacter cloacae EB5; format: functional; conditions: Enterobacter cloacae; read-out: MIC
[14] = Terminal half life in dogs at the dose of 60 mg/kg.; format: ADME, organism-based, Canis lupus familiaris; parameters: dose 60 mg/kg; conditions: dog, in vivo
Outline: (§2)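 Overnight-fasted female mongrel dogs with a Foley bladder catheter; bolus into the cephalic vein. Plasma and urine collected before dosing and over 24 h after. Antibacterial activity measured by microbiological assay.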

Canis familiaris = experiment: Percent of dose in dogs urine at the dose of 60 mg/kg.; format: functional, Canis lupus familiaris
Outline: as §2

Escherichia coli [15] = experiment: In vivo efficacy against Escherichia coli infected mice treated at 1 hr and 5 hr post infection; format: functional; conditions: Escherichia coli; read-out: ED50
Pseudomonas aeruginosa [16] = experiment: In vivo efficacy against Pseudomonas aeruginosa infections in mice; format: functional; conditions: Pseudomonas aeruginosa; read-out: MIC
Staphylococcus aureus [17] = experiment: In vivo efficacy against Staphylococcus aureus infected mice treated at 1 hr and 5 hr post infection; format: functional; conditions: Staphylococcus aureus; read-out: ED50
Escherichia coli [18] = experiment: In vivo efficacy against Escherichia coli infections in mice; format: functional; conditions: Escherichia coli; read-out: MIC
Staphylococcus aureus [19] = experiment: In vivo efficacy against Staphylococcus aureus infections in mice; format: functional; conditions: Staphylococcus aureus; read-out: MIC
Pseudomonas aeruginosa [20] = experiment: In vivo efficacy against Pseudomonas aeruginosa infected mice treated at 1 hr and 5 hr post infection; format: functional; conditions: Pseudomonas aeruginosa; read-out: ED50

Row | Structure (SMILES) | MIC (Klebsiella pneumoniae [1]) [µg/mL] | MIC (Enterococcus faecium) [µg/mL] | Kb (Cavia porcellus [2]) [µM] | MIC (Streptococcus pyogenes) [µg/mL] | MIC (Escherichia coli [3]) [µg/mL] | RAP (Cavia porcellus [4]) | MIC (Pseudomonas aeruginosa [5]) [µg/mL] | MIC (Streptococcus pneumoniae) [µg/mL] | MIC (Pseudomonas aeruginosa [6]) [µg/mL] | MIC (Staphylococcus aureus [7]) [µg/mL] | MIC (Staphylococcus aureus [8]) [µg/mL] | MIC (Enterobacter cloacae [9]) [µg/mL] | MIC (Serratia marcescens) [µg/mL] | MIC (Escherichia coli [10]) [µg/mL] | Dose ratio [11] | MIC (Klebsiella pneumoniae [12]) [µg/mL] | MIC (Enterobacter cloacae [13]) [µg/mL] | half-life [14] [min] | Percent of dose recovered in urine (Canis familiaris) [%] | ED50 (Escherichia coli [15]) [mg/kg] | further results
1 | CO/N=C(\C(=O)N[C@@H]1C(=O)N2C(C(=O)[O-])=C(C[n+]3ccc4sc(C)nc4c3)CS[C@H]12)c1csc(N)n1 | 2 (≈ 3.67 µM) | 128 (≈ 235 µM) | 603 | 0.008 (≈ 0.0147 µM) | 0.015 (≈ 0.0275 µM) | 7 | 4 (≈ 7.33 µM) | 0.015 (≈ 0.0275 µM) | 8 (≈ 14.7 µM) | 2 (≈ 3.67 µM) | 2 (≈ 3.67 µM) | 2 (≈ 3.67 µM) | 0.125 (≈ 0.229 µM) |  |  |  |  |  |  |  | 
2 | CO/N=C(\C(=O)N[C@@H]1C(=O)N2C(C(=O)[O-])=C(C[n+]3csc(CCO)c3C)CS[C@H]12)c1csc(N)n1 | 4 (≈ 7.43 µM) | 16 (≈ 29.7 µM) |  | 0.03 (≈ 0.0557 µM) | 0.06 (≈ 0.111 µM) | 1 | 8 (≈ 14.9 µM) | 0.03 (≈ 0.0557 µM) | 16 (≈ 29.7 µM) | 4 (≈ 7.43 µM) | 2 (≈ 3.71 µM) | 4 (≈ 7.43 µM) | 0.125 (≈ 0.232 µM) | 0.03 (≈ 0.0557 µM) | 1.27 | 0.03 (≈ 0.0557 µM) | 0.125 (≈ 0.232 µM) |  |  |  | 
3 | CO/N=C(\C(=O)N[C@@H]1C(=O)N2C(C(=O)[O-])=C(C[n+]3ccc4sc(C(=O)O)cc4c3)CS[C@H]12)c1csc(N)n1 | 4 (≈ 6.96 µM) | > 128 |  | < 0.008 | < 0.008 | 2 | 2 (≈ 3.48 µM) | < 0.008 | 8 (≈ 13.9 µM) | 16 (≈ 27.8 µM) | 2 (≈ 3.48 µM) | 32 (≈ 55.7 µM) | 0.06 (≈ 0.104 µM) | 0.03 (≈ 0.0522 µM) | 1.52 | < 0.008 | 0.06 (≈ 0.104 µM) | 90 | 98 |  | 
4 | CO/N=C(\C(=O)N[C@@H]1C(=O)N2C(C(=O)[O-])=C(C[n+]3ccccc3)CS[C@H]12)c1csc(N)n1 | 4 (≈ 8.43 µM) | > 128 | 490 | 0.03 (≈ 0.0632 µM) | 0.03 (≈ 0.0632 µM) | 9 | 2 (≈ 4.21 µM) | 0.03 (≈ 0.0632 µM) | 4 (≈ 8.43 µM) | 2 (≈ 4.21 µM) | 1 (≈ 2.11 µM) | 2 (≈ 4.21 µM) | 0.25 (≈ 0.527 µM) | 0.03 (≈ 0.0632 µM) | 3.04 | 0.03 (≈ 0.0632 µM) | 0.06 (≈ 0.126 µM) | 100 | 94 | 0.07 | MIC (Pseudomonas aeruginosa [16]): 16 µg/mL (≈ 33.7 µM); ED50 (Staphylococcus aureus [17]): 0.8 mg/kg; MIC (Escherichia coli [18]): 0.06 µg/mL (≈ 0.126 µM); MIC (Staphylococcus aureus [19]): 1 µg/mL (≈ 2.11 µM); ED50 (Pseudomonas aeruginosa [20]): 14.4 mg/kg
5 | CO/N=C(\C(=O)N[C@@H]1C(=O)N2C(C(=O)[O-])=C(C[n+]3ccc4occc4c3)CS[C@H]12)c1csc(N)n1 | 4 (≈ 7.77 µM) | > 128 |  | < 0.008 | 0.015 (≈ 0.0292 µM) |  | 1 (≈ 1.94 µM) | < 0.008 | 2 (≈ 3.89 µM) | 4 (≈ 7.77 µM) | 0.5 (≈ 0.972 µM) | 4 (≈ 7.77 µM) | 0.03 (≈ 0.0583 µM) | 0.03 (≈ 0.0583 µM) |  | 0.015 (≈ 0.0292 µM) | 0.06 (≈ 0.117 µM) | 80 | 94 | < 0.6 | MIC (Pseudomonas aeruginosa [16]): 4 µg/mL (≈ 7.77 µM); ED50 (Staphylococcus aureus [17]): < 0.6 mg/kg; MIC (Escherichia coli [18]): 0.015 µg/mL (≈ 0.0292 µM); MIC (Staphylococcus aureus [19]): 1 µg/mL (≈ 1.94 µM); ED50 (Pseudomonas aeruginosa [20]): 18 mg/kg
6 | CO/N=C(\C(=O)N[C@@H]1C(=O)N2C(C(=O)[O-])=C(C[n+]3ccc4nc(C)sc4c3)CS[C@H]12)c1csc(N)n1 | 1 (≈ 1.83 µM) | 128 (≈ 235 µM) | 955 | 0.015 (≈ 0.0275 µM) |  | 5 | 8 (≈ 14.7 µM) |  | 8 (≈ 14.7 µM) | 4 (≈ 7.33 µM) | 1 (≈ 1.83 µM) | 16 (≈ 29.3 µM) | 0.25 (≈ 0.458 µM) |  |  |  |  |  |  |  | 
